Measured values from ChEMBL document CHEMBL3085690, “Naturally occurring antimicrobial peptide OH-CATH30 selectively regulates the innate immune response to protect against sepsis” (J Med Chem, 2013).
Active and inactive are the calls of the source. The calls are words filed in the database; no cut-off is given here. Peptide text beside a SMILES is read from it.

Columns and labels:
[1] = Cytotoxicity against mouse BMDM at 5 to 20 ug/ml by MTT assay
Mus musculus [2] = test: Stimulation of innate immune response in Kunming mouse assessed as protection against drug-resistant Staphylococcus aureus-induced mortality by measuring survival rate at 10 mg/kg, ip administered 5 hrs before bacterial infection measured up to 7 days; format: functional; conditions: route intraperitoneal
In short: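 Female Kunming mice (18−22 g) were dosed ip in sterile saline at 10 mg/kg, 5 h before ip challenge with clinical drug-resistant isolates: E. coli (n = 12), P. aeruginosa (n = 10) or S. aureus (n = 15). Survival was recorded for up to 7 days, with checks every 6 h and euthanasia by CO2 at the humane end point.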

BMDM [3] = test: Induction of CXCL5 mRNA up-regulation in mouse BMDM at 20 ug/ml after 3 hrs by qRT-PCR analysis; format: functional
In short: (§1)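 Murine BMDMs stimulated with peptide, then target mRNA quantified by qRT-PCR. Expression normalized to GAPDH, with untreated cells set to 1.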

BMDM [4] = test: Increase of IL-10 protein level in mouse BMDM at 20 ug/ml after 18 hrs by ELISA; format: functional
In short: (§2)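 Bone marrow-derived macrophages (RPMI 1640, 10% FCS, 20% L929-conditioned medium) stimulated with peptide for 18 h. Cytokines and chemokines in culture supernatant quantified by sandwich ELISA. Mean ± SD from three independent experiments, unpaired t test.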

BMDM [5] = test: Increase of IL-6 protein level in mouse BMDM at 20 ug/ml after 18 hrs by ELISA; format: functional; in short: as §2
BMDM [6] = test: Increase of CXCL1 protein level in mouse BMDM at 20 ug/ml after 18 hrs by ELISA; format: functional; in short: as §2
PBMC = test: Increase of cytokine production in human PBMC by qRT-PCR analysis; format: functional, cell-based
RAW264.7 [7] = test: Inhibition of LPS-induced IL-6 production in mouse RAW264.7 cells 2 to 50 ug/ml after 6 hrs by ELISA; format: functional, cell-based
Mus musculus [8] = test: Stimulation of innate immune response in Kunming mouse infected with Pseudomonas aeruginosa ATCC 27853 assessed as effect on CXCL2 production in peritoneal lavage at 10 mg/kg, ip after 3 hrs by ELISA; format: functional, organism-based; parameters: dose 10 mg/kg
In short: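 Mice were pretreated ip with peptide at 10 mg/kg 5 h before ip challenge with P. aeruginosa 27853 at 8 × 10^7 CFU/mouse. CCL2 and CXCL2 were measured in peritoneal lavage collected 3 h after inoculation. TNF-α and IL-6 were measured in serum collected 5 h after inoculation. All were read by ELISA; data are mean ± SD from four mice, unpaired t test.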

[9] = Increase of CXCL2 protein level in mouse BMDM at 10 ug/ml after 18 hrs by ELISA; format: functional; in short: as §2
[10] = target: MAP kinase p38 (Homo sapiens) (UniProt O15264+Q15759+Q16539+P53778); test: Activation of p38 kinase in mouse BMDM assessed as phosphorylation at 10 ug/ml by Western blotting; format: protein assay; conditions: TDE = time-dependent effect, target entry is the homologue from another species
In short: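 BMDMs cultured in RPMI 1640 with 10% FCS and 20% L929-conditioned medium. Lysates separated by 10% SDS-PAGE, blotted to PVDF and blocked in 5% BSA. Probed for phospho-JNK/JNK or phospho-p38/p38, then HRP goat anti-rabbit IgG, chemiluminescence read-out.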

[11] = Increase of IL-10 protein level in mouse BMDM at 10 ug/ml after 18 hrs by ELISA; format: functional; in short: as §2
[12] = Increase of CXCL2 production in mouse BMDM after 6 hrs by ELISA in presence of p38 MAPK inhibitor SB-202190; format: functional
Mus musculus [13] = test: Stimulation of innate immune response in Kunming mouse assessed as protection against CLP-induced mortality by measuring survival rate at 10 mg/kg, ip administered 2 hrs before bacterial infection measured up to 7 days; format: functional; conditions: route intraperitoneal
Mus musculus [14] = test: Stimulation of innate immune response in Kunming mouse assessed as protection against bacteria-induced mortality by measuring survival rate at 10 mg/kg, ip measured up to 7 days; format: functional, organism-based; parameters: dose 10 mg/kg
[15] = Half life in Kunming mouse at 10 mg/kg, ip; format: ADME, organism-based; parameters: dose 10 mg/kg, route intraperitoneal; conditions: in vivo
RAW264.7 [16] = test: Downregulation of TLR4/MD2 complex in plasma membrane in mouse RAW264.7 cells relative to LPS; format: functional
In short: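 RAW 264.7 cells in DMEM with 10% FCS, exposed 30 min to peptide (20 μg/mL) or LPS (1 μg/mL). Washed in ice-cold PBS, stained with PE anti-mouse TLR4/MD2 (2 μg/mL) for 30 min on ice. Surface complex measured by flow cytometry.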

[17] = Increase of CXCL2 production in mouse BMDM after 6 hrs by ELISA in presence of MEK1/2 inhibitor U0126; format: functional
BMDM [18] = test: Increase of CCL2 protein level in mouse BMDM at 20 ug/ml after 18 hrs by ELISA; format: functional; in short: as §2
Mus musculus [19] = test: Stimulation of innate immune response in neutropenic Kunming mouse infected with Pseudomonas aeruginosa ATCC 27853 assessed as reduction of bacterial burden in peritoneal lavage at 10 mg/kg, ip relative to control; format: functional; parameters: scale not given: the % may be the effect or the level left; conditions: route intraperitoneal
In short: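 Mice were made neutropenic with cyclophosphamide ip, 150 mg/kg on day 0 and 100 mg/kg on day 3. Peptide was given ip at 10 mg/kg 5 h before ip bacterial infection on day 5 (n = 10). Viable bacteria in the peritoneal cavity were counted 8 h after inoculation, and groups were compared by unpaired t test.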

BMDM [20] = test: Increase of IL-1beta protein level in mouse BMDM at 20 ug/ml after 18 hrs by ELISA; format: functional; in short: as §2
RAW264.7 [21] = test: Induction of H2O2 production in mouse RAW264.7 cells; format: functional, cell-based
RAW264.7 [22] = test: Induction of phagocytic activity in mouse RAW264.7 cells using fluorescently labeled Escherichia coli up to 2 hrs by fluorescent assay; format: functional, cell-based
BMDM [23] = test: Induction of CCL2 mRNA up-regulation in mouse BMDM at 20 ug/ml after 3 hrs by qRT-PCR analysis; format: functional; in short: as §1
Mus musculus [24] = test: Stimulation of innate immune response in Kunming mouse infected with Escherichia coli ATCC 25922 assessed as reduction of bacterial burden in peritoneal lavage by measuring survival rate at 10 mg/kg, ip administered 5 hrs before bacterial infection measured up to 7 days; format: functional, organism-based; parameters: dose 10 mg/kg
In short: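 Peptide at 10 mg/kg ip was given 5 h before ip challenge with E. coli 25922 (2.5 × 10^8 CFU), P. aeruginosa 27853 (8 × 10^7 CFU) or S. aureus 25923 (2 × 10^8 CFU) per mouse. Viable bacteria were counted in peritoneal lavage collected in 2 mL of cold saline (n = 7, 6 and 8 respectively; unpaired t test). Survival was recorded for up to 7 days.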

For CC[C@H](C)[C@H](NC(=O)[C@@H](NC(=O)[C@H](CCCNC(=N)N)NC(=O)[C@@H]1CCCN1C(=O)[C@H](CCCCN)NC(=O)[C@H](CCCCN)NC(=O)[C@H](Cc1ccccc1)NC(=O)[C@H](Cc1ccccc1)NC(=O)[C@H](CCCCN)NC(=O)[C@H](CCCCN)NC(=O)[C@H](C)NC(=O)[C@H](CCCNC(=N)N)NC(=O)[C@H](CCCCN)NC(=O)[C@H](CCCCN)NC(=O)[C@@H](NC(=O)[C@H](CO)NC(=O)[C@H](CC(N)=O)NC(=O)[C@H](CCCCN)NC(=O)[C@H](CC(C)C)NC(=O)[C@H](CCCCN)NC(=O)[C@H](CCCCN)NC(=O)[C@H](Cc1ccccc1)NC(=O)[C@H](Cc1ccccc1)NC(=O)[C@@H](N)CCCCN)C(C)C)C(C)C)C(=O)NCC(=O)N[C@H](C(=O)N[C@@H](CO)C(=O)N[C@H](C(=O)N1CCC[C@H]1C(=O)N[C@@H](Cc1ccccc1)C(=O)O)[C@@H](C)CC)C(C)C (H-KFFKKLKNSVKKRAKKFFKKPRVIGVSIPF-OH), the Activity [1] was “Non-toxic”, the survival at 10 mg/kg (Mus musculus [2]) was 63% and the Activity (BMDM [3]) was “Active”. For the same molecule, the Activity (BMDM [4]) was “Active”, the Activity (BMDM [5]) was “inactive” and the Activity (BMDM [6]) was “Active”. For the same molecule, the Activity (PBMC) was “Active”, the inhibition (RAW264.7 [7]) was “Active” and the Activity (Mus musculus [8]) was “Active”. The Activity [9] was 1450 pg/mL, the Activity [10] was “tde” and the Activity [11] was 156 pg/mL. The Activity [12] was 464.9 pg/mL, the survival at 10 mg/kg (Mus musculus [13]) was 40% and the Activity (Mus musculus [14]) was “inactive”. The half-life [15] was less than 1 h, the Activity (RAW264.7 [16]) was 20% and the Activity [17] was 979.6 pg/mL. The Activity (BMDM [18]) was “Active”, the Activity (Mus musculus [19]) was 40% and the Activity (BMDM [20]) was “inactive”. The Activity (RAW264.7 [21]) was “inactive”, the Activity (RAW264.7 [22]) was “inactive” and the Activity (BMDM [23]) was “Active”. The Activity (Mus musculus [24]) was “Active”.
